Source: ChEMBL document CHEMBL2424598, “Identification and optimization of pteridinone Toll-like receptor 7 (TLR7) agonists for the oral treatment of viral hepatitis” (J Med Chem, 2013)

What was measured:
[1] = Half life in monkey liver microsomes; type: ADME, Macaca mulatta, Microsome; conditions: rhesus monkey
[2] = Oral bioavailability in cynomolgus monkey at 0.3 mg/kg; type: ADME, organism-based, Macaca fascicularis; conditions: in vivo
Summary of the method: (§1)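 Healthy male cynomolgus monkeys, n = 3, received a 30 min iv infusion at 0.1 mg/kg or an oral dose at 0.3 mg/kg. The oral formulation was water at pH 3.1 (HCl). Plasma PK parameters (CL, Vss, F) are reported as mean ± SD.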

[3] = Half life in human liver microsomes; type: ADME, Microsome
Cynomolgus monkey [4] = experiment: Agonist activity at […] in cynomolgus monkey assessed as increase of serum TNFalpha level at 2 mg/kg after 1 to 24 hrs by ELISA
[5] = Cmax in cynomolgus monkey at 0.3 mg/kg, po; type: ADME, organism-based, Macaca fascicularis; design: dose 0.3 mg/kg, route oral; conditions: in vivo
Summary of the method: (§2)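 Male cynomolgus monkeys, n = 3 per group, received a 30 min iv infusion or an oral dose. Compound was measured in serum (limit of quantitation 0.04 ng/mL), and Cmax is reported as the group mean.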

Cynomolgus monkey [6] = experiment: Agonist activity at […] in cynomolgus monkey assessed as increase of serum IFNalpha level at 0.1 mg/kg, iv after 1 to 24 hrs by ELISA; type: functional, Macaca fascicularis
Summary of the method: (§3)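 Healthy male cynomolgus monkeys, n = 3 per group, dosed either by 30 min iv infusion or orally. Serum was sampled predose and at 1, 2, 4, 8, 12 and 24 h postdose. IFN-α was measured by species-specific ELISA (limit of detection 130 pg/mL) and reported as mean peak serum level ± SD.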

[7] = Half life in rat liver microsomes; type: ADME, Microsome
[8] = Half life in dog liver microsomes; type: ADME, Canis lupus familiaris, Microsome
[9] = Cmax in cynomolgus monkey at 0.1 mg/kg, iv; type: ADME, organism-based, Macaca fascicularis; design: dose 0.1 mg/kg, route intravenous; conditions: in vivo; summary of the method: as §2
[10] = Volume of distribution at steady state in cynomolgus monkey at 0.1 mg/kg, iv and 0.3 mg/kg, po; type: ADME, organism-based, Macaca fascicularis; conditions: in vivo, read-out: Vdss; summary of the method: as §1
Cynomolgus monkey [11] = experiment: Agonist activity at […] in cynomolgus monkey assessed as increase of serum IFNalpha level at 2 mg/kg, po after 1 to 24 hrs by ELISA; type: functional, Macaca fascicularis; summary of the method: as §3
Cynomolgus monkey [12] = experiment: Agonist activity at […] in cynomolgus monkey assessed as increase of serum IFNalpha level at 0.1 mg/kg, po after 1 to 24 hrs by ELISA; type: functional, Macaca fascicularis; summary of the method: as §3
[13] = target: T1, Toll-like receptor 7 (Homo sapiens) (UniProt Q9NYK1); experiment: Agonist activity at TLR7-mediated IFNalpha production in human PBMC assessed as minimum concentration of compound necessary to generate >3 fold of cytokine levels relative to control
T1 sequence (whole entry): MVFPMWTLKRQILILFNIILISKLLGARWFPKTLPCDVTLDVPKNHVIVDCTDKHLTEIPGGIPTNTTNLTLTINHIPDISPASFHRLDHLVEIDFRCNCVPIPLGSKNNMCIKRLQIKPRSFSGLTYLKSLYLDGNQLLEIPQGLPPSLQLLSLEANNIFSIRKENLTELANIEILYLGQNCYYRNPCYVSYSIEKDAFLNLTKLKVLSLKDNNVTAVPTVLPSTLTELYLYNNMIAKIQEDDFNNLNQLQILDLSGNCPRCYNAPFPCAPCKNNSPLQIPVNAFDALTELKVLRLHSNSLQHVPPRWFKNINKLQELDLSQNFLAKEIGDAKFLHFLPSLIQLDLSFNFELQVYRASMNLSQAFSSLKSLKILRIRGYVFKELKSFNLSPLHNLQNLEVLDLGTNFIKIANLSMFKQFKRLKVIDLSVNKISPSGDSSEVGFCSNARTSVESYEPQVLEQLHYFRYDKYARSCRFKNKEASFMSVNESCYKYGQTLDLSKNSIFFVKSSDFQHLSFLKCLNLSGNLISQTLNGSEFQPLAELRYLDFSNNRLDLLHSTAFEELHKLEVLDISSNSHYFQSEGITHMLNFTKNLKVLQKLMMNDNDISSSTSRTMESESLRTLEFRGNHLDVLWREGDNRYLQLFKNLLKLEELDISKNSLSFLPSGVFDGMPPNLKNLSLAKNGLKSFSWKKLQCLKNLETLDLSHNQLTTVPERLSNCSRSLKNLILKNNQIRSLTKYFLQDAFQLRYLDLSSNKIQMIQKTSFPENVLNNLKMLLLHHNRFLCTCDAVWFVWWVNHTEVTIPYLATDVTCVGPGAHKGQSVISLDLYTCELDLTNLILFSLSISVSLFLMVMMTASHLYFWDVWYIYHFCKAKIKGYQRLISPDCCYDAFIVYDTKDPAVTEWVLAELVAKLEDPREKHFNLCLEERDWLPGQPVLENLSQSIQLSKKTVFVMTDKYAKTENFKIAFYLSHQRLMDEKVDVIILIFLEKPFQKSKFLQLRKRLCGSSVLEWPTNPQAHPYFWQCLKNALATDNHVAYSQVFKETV
Summary of the method: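 Cryopreserved PBMCs from leukapheresis of a single healthy human donor, chosen as a consistent, robust responder to TLR7 agonist stimulation. Cells were incubated with compound for 24 h over an eight-point concentration range. Secreted IFN-α was measured to build dose-response curves. MEC was taken as the lowest concentration giving cytokine levels ≥3-fold over untreated control cultures.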

[14] = Cmax in cynomolgus monkey at 1 mg/kg, po; type: ADME, organism-based, Macaca fascicularis; design: dose 1 mg/kg, route oral; conditions: in vivo; summary of the method: as §2
[15] = Cmax in cynomolgus monkey at 2 mg/kg, po; type: ADME, organism-based, Macaca fascicularis; design: dose 2 mg/kg, route oral; conditions: in vivo; summary of the method: as §2

half-life [1]: 5.9 min
bioavailability [2]: 1.1%
half-life [3]: 30.5 min
Cmax [5]: 4.6 ng/mL
half-life [7]: 5.4 min
half-life [8]: 58.6 min
Cmax [9]: 128 ng/mL
Vd [10]: 4.1 L/kg
MEC [13]: 3 nM
Cmax [14]: 20.7 ng/mL
Cmax [15]: 66.4 ng/mL
Structure (SMILES): CCCCOc1nc(N)c2c(n1)N(Cc1cccc(CN3CCCC3)c1)CC(=O)N2 [VESATOLIMOD]
Activity (Cynomolgus monkey [4]): 578 pg/mL
Activity (Cynomolgus monkey [6]): 1840 pg/mL
Activity (Cynomolgus monkey [11]): 119000 pg/mL
Activity (Cynomolgus monkey [12]): 140 pg/mL
